This excerpt belongs to a sample that is enriched for hits.
ABCB1 block: blocks JC-1 efflux by human ABCB1 transporter; inhibition, % at 6.6 µM; hit rate 0.067% among 190,000; CCRF-Adr cells, flow cytometry; in the data active = inhibition above about 40%;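 also: 0% = vehicle and 100% = reference inhibitor; higher value means more JC-1 retained so stronger ABCB1 efflux block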
PKD1 kinase inh: inhibitors of human PKD1 kinase; Q15139; hit rate 0.056% among 200,000; PKD1 kinase fluorescence polarization assay; inhibition, % (test concentration not listed)
L major viab: Leishmania major promastigote growth inhibition; Leishmania major promastigotes, resazurin fluorescence viability; inhibition, % at 10 µM; hit rate 9% among 200,000; AID 1063;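 also: promastigotes grown with compound for 44 hours at 28 °C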
ABCG2 inh: blocks JC-1 efflux by human ABCG2 transporter; IgMXP3 cells, flow cytometry; inhibition, % at 6.6 µM; hit rate 0.1% among 190,000; AID 1325;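 active = inhibition above 80%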;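 also: 0% = DMSO and 100% = nicardipine control wells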
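test system = two drug-resistant human cell lines, ABCG2 and ABCB1 | amount = 3 million cells/mL final, two lines in 1:1 ratio | reagent = JC-1 transporter substrate | doses = one concentration, 6.6 µM final | incubation = 10 min at 25 °C | signal = flow cytometric JC-1 green MFI at 530 nm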
Avidin bead fluor: avidin bead compound fluorescence profile | Avidin beads, compound fluorescence 488/530 nm, flow cytometry; stronger effect = higher value | AID 1775 | hit rate 0.38% among 220,000 | fluorescence (KMESF) at 10 µM; in the data active = fluorescence above about 47
GSH fluor: compound fluoresces at 488/530 nm on GSH beads. fluorescence (KMESF) at 10 µM. hit rate 0.25% among 190,000. GSH beads flow cytometry, compound fluorescence 488/530 nm; stronger effect = higher value; in the data active = fluorescence above about 89;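 also: glutathione beads carrying GST-tagged Bcl family fusion proteins plus one bare bead set; values are compound well signal with DMSO vehicle wells as background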
* hit, by the source's call; x = no result shown. Rule as the data show it, unless noted: active = inhibition above about 50%; inactive = the rest.

SMILES | ABCB1 block | PKD1 kinase inh | L major viab | ABCG2 inh | Avidin bead fluor | GSH fluor
Cc1[nH]c2ccccc2c1SCCNC(=O)c1ccc(Br)o1 | 0 | -19 | 15 | 1 | 6 | 16
COCc1nc(-c2ccc(-c3ccccc3)nc2OC)no1 | 0 | -13 | 3 | 37 | 19 | 18
Cc1cccc2cc(CN(Cc3cccnc3)C(=O)c3cccs3)c3nnnn3c12 | 0 | -8 | -3 | 0 | 10 | 15
O=C(Nc1ccccc1)Nc1ccc(S(=O)(=O)N2CCCCC2)cc1 | 0 | -2 | 82* | 0 | 14 | 46
O=C(O)CCC(=O)Nc1ccccc1C(=O)NCc1ccccc1 | 0 | 2 | 51* | 2 | 11 | 3
OCC1(Cc2ccc(Cl)cc2)CCN(CCCc2ccccc2)CC1 | 0 | -2 | 95* | 1 | 10 | 13
CC(C)NC(=O)C1CCN(C2CCN(C(=O)c3scc4c3CCCC4)CC2)CC1 | 1 | -5 | 52* | 1 | 2 | 12
O=C(Cc1ccc(-n2c(=O)c3ccccc3n(Cc3ccccc3F)c2=O)cc1)NCC1CCCO1 (centres undefined) | 1 | -5 | 99* | 0 | 11 | 4
Cc1ccc(-c2cc(C(=O)NCc3ccccn3)c3ccccc3n2)cc1C | 0 | -9 | 88* | 2 | 4 | 29
Cc1occc1C(=O)N=Nc1c(O)n(C)c2ccccc12 | 1 | -14 | 71* | 38 | 9 | 1
Cc1ccc([N+](=O)[O-])c(OCCN2CCNCC2)c1 | 2 | 4 | -6 | 16 | 7 | 17
COc1ccc(/C=C/C(=O)O)cc1COc1cccc(C)c1 | 0 | -12 | -6 | 2 | 10 | 17
COc1cccc(/C=N/NC(=O)c2c(-c3ccccc3)noc2C)c1O | 0 | 12 | 95* | 2 | 19 | 11
COC(=O)c1c(N2C(=O)[C@H]3[C@@H](C2=O)[C@]2(C(=O)Nc4ccc(C)cc42)N2CCC[C@@H]32)sc(C)c1C | 1 | -7 | 14 | -1 | 7 | 13
C/C(=N\Nc1ccc(Cl)c(Cl)c1)c1ccc(-n2ccnc2)cc1 | 0 | -10 | 58* | 10 | 15 | 7
CN(C1CCCCC1)S(=O)(=O)c1ccc(-c2ccccn2)s1 | x | x | x | x | 6 | x
CCCn1c(NC(=O)c2cccc(C)c2C)nc2ccccc21 | 1 | -5 | 98* | 4 | 10 | 12
CCCNC(=O)C(NS(=O)(=O)c1cccc2nsnc12)c1ccccc1 (centres undefined) | 2 | -12 | 0 | 7 | 8 | 15
CCCN1C(=O)/C(=C\c2nc3ccccc3c(=O)[nH]2)c2ccccc21 | 1 | 0 | 100* | 13 | 13 | 13
CCOc1ccc(CN2CCN(Cc3cccc4c3OCO4)CC2CCO)cc1 (centres undefined) | 1 | 0 | 77* | 2 | 2 | 8
Cc1cc(C(=O)CN2C(=O)C(=O)N(Cc3ccccc3)C2=O)c(C)n1CC1COc2ccccc2O1 (centres undefined) | 2 | -3 | 3 | 17 | 9 | 65
c1ccc(-n2ncc3cccnc32)cc1 | x | x | x | x | 4 | x
COc1ccc(NC(=O)CCNS(=O)(=O)c2ccc3c(c2)c(=O)n(C)c(=O)n3C)cc1 | 0 | -6 | -5 | 0 | 69* | 24
O=C(NNC(=O)C1CC2CCC1C2)c1sc2ccccc2c1Cl (centres undefined) | 0 | -4 | 3 | 4 | 94* | 17
Nc1cc(Cl)ccc1C(=O)OCC(=O)N1CCOCC1 | x | x | x | x | 6 | x
SMILES | ABCB1 block | PKD1 kinase inh | L major viab | ABCG2 inh | Avidin bead fluor | GSH fluor
Cc1ccc(CNC(=O)C2CCN(S(=O)(=O)c3c(C)noc3/C=C/c3ccco3)CC2)cc1 | 2 | -10 | 93* | 2 | 6 | 26
Cc1ccc(Nc2nc(Cl)nc(N(C)C#N)n2)cc1 | 1 | -5 | 97* | 26 | 7 | 13
CCc1cccc(OCCCCNCCOC)c1 | 1 | -21 | 90* | 1 | 7 | 31
CC1(C)Cc2cccc(OCC(O)CN3CCN(c4ccccn4)CC3)c2O1 (centres undefined) | 2 | 0 | 85* | 42 | 36 | 26
O=C(Nc1ccccc1)N1CC=C(c2ccccc2)CC1 | 1 | 7 | 81* | 16 | 10 | 32
Cc1ccc(NC(=O)/C(Cl)=C/c2ccccc2)cc1C | 0 | -3 | 27 | -2 | 14 | 21
COc1cccc(CN(Cc2ccccc2F)S(=O)(=O)c2ccc(S(=O)(=O)NCc3ccccc3)cc2)c1 | 1 | -3 | 15 | 2 | 3 | 8
COc1ccccc1C(c1nnnn1Cc1ccccc1)N1CCN(C2CCCC2)CC1 (centres undefined) | 1 | -4 | 12 | 1 | 22 | 17
CCOC(=O)C1=C(C)N2C(=C(C#N)[C@@H]1c1ccc(C(=O)OC)cc1)SC[C@@]2(O)C(C)(C)C | 2 | -11 | 3 | 4 | 8 | 6
COc1cc(/C=N/NC(=O)CCC(=O)NC2CCCCC2)ccc1C | 1 | 3 | -1 | 13 | 9 | 16
COc1ccc(-n2c(SCC(=O)N/N=C(\C)c3cccnc3)nc3ccccc3c2=O)cc1 | x | x | x | x | 8 | x
O=C(N/N=C1\CCCc2ccccc21)c1ccccc1[N+](=O)[O-] | 0 | -3 | 100* | 3 | 21 | 11
CC(C)n1nc(C(=O)Nc2ccccc2N2CCOCC2)c2ccccc2c1=O | 2 | -8 | 87* | 9 | 5 | 3
Cc1c(C(=O)OC(C)C)sc(NC(=O)C2CCCO2)c1C(=O)OC(C)C (centres undefined) | 1 | -4 | 17 | 4 | 4 | 93*
Fc1ccc(OCCOCCOc2cccc3[nH]ccc23)cc1 | 1 | 1 | 11 | 6 | 8 | 16
Cc1ccc(C(C)C)c(OCCCN2CC(C)OC(C)C2)c1 (centres undefined) | 1 | 4 | 97* | 2 | 11 | 28
CN(C)CCNC(=O)/C(=C/c1ccc(-c2ccc(Cl)cc2Cl)o1)NC(=O)c1ccccc1 | 1 | 14 | 100* | 2 | 15 | 10
O=C1/C(=C/c2cccnc2)Sc2ccccc21 | 0 | 0 | 83* | 1 | 9 | 8
Cc1ccc(OCCN2C(=O)c3ccccc3C2=O)c(C)c1 | 0 | 8 | -3 | 0 | 9 | 51
O=C1CC(=C2c3ccccc3-c3ccccc32)C(=O)N1CCN1CCN(c2cccc(Cl)c2)CC1 | x | -13 | 15 | x | x | x
CNc1nc(-c2c[nH]c3ccccc23)cs1 | 1 | -2 | 6 | -1 | 93* | 24
CCOC(=O)c1c(CSc2cccs2)n(C)c2cc(Br)c(O)c(CN(C)C)c12 | 1 | -5 | 22 | 0 | 20 | 11
CCOC(=O)c1cc(C)nc(Sc2ccc(C)cc2)c1C#N | x | x | x | x | 8 | x
Cc1ccc(-c2cc(=O)c3cc(Cl)ccc3[nH]2)cc1 | 5 | 10 | -3 | 1 | 6 | 19

Source: PubChem
